Key:
[1] = target: T1, Adrenergic receptor alpha-2 (Rattus norvegicus, UniProt P22086+P19328+P22909); test: The compound was evaluated for the alpha-2 adrenergic receptor antagonistic activity in rat vas deferens vs clonidin; format: functional, tissue-based
T1 sequence (P22086 whole entry): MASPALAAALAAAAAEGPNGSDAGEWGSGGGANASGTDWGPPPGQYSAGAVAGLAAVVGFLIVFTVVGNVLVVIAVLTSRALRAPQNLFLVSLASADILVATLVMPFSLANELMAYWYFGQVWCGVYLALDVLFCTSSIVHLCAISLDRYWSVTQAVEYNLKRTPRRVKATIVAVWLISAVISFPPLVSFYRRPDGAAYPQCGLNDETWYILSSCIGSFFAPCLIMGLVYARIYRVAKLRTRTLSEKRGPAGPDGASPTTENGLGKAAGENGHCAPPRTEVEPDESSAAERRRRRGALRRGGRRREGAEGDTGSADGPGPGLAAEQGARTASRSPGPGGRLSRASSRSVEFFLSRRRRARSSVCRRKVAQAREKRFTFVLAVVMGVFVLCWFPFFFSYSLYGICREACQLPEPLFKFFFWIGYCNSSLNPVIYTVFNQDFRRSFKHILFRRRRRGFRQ
T1 sequence (P19328 whole entry): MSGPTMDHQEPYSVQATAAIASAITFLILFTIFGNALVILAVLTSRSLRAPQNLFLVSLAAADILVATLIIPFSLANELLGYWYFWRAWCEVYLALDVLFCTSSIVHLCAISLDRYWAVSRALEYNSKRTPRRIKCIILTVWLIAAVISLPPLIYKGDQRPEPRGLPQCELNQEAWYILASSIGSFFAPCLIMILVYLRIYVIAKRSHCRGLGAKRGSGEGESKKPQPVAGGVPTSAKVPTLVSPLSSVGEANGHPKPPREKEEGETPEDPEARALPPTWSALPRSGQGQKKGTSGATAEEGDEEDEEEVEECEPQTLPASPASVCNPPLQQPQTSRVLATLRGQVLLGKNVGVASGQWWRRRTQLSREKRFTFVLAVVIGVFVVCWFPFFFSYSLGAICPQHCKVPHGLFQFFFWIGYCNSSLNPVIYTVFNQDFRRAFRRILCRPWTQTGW
T1 sequence (P22909 whole entry): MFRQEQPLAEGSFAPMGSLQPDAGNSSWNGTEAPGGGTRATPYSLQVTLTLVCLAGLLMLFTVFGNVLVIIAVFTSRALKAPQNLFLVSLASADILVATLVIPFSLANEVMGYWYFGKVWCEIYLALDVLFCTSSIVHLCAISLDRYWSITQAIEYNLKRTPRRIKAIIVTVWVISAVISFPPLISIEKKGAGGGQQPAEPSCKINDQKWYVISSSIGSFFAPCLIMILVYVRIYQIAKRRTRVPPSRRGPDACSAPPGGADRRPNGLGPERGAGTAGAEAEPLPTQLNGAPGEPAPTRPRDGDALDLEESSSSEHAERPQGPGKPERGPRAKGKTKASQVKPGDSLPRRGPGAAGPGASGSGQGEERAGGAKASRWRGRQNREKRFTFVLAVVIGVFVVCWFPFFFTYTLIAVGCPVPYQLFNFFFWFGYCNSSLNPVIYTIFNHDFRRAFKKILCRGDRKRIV
Summary of the method: (§1)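 Vasa deferentia from Sprague-Dawley rats (180–250 g) mounted between platinum ring electrodes at 1 g resting tension in oxygenated Krebs at 37 °C. Single-pulse electrical stimulation (1 ms, 0.15 Hz, lowest voltage giving maximal contraction).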

Mus musculus = test: Antagonistic activity against clonidine-induced antinociception in mouse after po administration; format: functional
Summary of the method: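 Swiss Webster mice (18–24 g), 10 per treatment. Test compound was given orally in 0.9% NaCl at 10 mL/kg. […] Mice were observed 5–10 min after PPQ, and those writhing at least 3 times were counted as percent reversal.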

[2] = target: T1, Adrenergic receptor alpha-2; test: Binding affinity against alpha-2 adrenergic receptor was determined by the displacement of [3H]clonidine from rat brain cortical membranes; format: cell membranes, Membrane
[3] = target: T1, Adrenergic receptor alpha-2; test: Alpha-2 adrenergic receptor agonistic activity in rat vas deferens.
[4] = target: T1, Adrenergic receptor alpha-2; test: Alpha-2 adrenergic receptor antagonistic activity in rat vas deferens vs clonidin; format: functional, tissue-based; summary of the method: as §1
[5] = target: T2, Adrenergic receptor alpha-1 (Rattus norvegicus, UniProt P15823+P23944+P43140); test: The compound was evaluated for the alpha-1 adrenergic receptor antagonistic activity in rat vas deferens vs methoxamine alpha-1 adrenoceptor antagonism; format: functional, tissue-based
T2 sequence (P15823 whole entry): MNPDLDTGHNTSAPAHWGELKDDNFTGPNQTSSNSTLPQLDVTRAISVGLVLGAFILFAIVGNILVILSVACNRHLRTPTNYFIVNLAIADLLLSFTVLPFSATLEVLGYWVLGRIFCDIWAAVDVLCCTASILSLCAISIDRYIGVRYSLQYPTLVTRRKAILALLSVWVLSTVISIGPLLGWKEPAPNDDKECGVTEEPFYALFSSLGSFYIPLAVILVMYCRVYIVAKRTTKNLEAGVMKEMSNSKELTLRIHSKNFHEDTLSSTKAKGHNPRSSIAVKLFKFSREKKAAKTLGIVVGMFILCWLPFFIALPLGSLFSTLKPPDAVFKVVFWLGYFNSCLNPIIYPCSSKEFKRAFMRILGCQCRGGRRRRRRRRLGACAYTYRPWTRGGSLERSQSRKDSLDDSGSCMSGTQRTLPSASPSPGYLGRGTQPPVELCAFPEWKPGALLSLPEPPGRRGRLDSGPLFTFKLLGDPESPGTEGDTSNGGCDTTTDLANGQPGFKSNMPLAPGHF
T2 sequence (P23944 whole entry): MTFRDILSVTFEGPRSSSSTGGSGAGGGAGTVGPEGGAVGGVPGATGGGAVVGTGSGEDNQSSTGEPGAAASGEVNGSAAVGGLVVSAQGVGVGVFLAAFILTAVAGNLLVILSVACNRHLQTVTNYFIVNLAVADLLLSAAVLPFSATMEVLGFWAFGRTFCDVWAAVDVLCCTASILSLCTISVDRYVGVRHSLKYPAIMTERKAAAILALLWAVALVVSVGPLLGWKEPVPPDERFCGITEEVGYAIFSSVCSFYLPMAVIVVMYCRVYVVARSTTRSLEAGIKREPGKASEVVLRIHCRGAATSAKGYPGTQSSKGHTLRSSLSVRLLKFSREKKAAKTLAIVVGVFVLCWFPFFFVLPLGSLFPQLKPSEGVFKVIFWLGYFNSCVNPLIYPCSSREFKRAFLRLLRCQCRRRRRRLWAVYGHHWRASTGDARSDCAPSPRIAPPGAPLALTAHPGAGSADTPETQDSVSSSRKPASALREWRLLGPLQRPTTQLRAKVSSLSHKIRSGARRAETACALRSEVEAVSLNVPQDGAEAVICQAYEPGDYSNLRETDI
T2 sequence (P43140 whole entry): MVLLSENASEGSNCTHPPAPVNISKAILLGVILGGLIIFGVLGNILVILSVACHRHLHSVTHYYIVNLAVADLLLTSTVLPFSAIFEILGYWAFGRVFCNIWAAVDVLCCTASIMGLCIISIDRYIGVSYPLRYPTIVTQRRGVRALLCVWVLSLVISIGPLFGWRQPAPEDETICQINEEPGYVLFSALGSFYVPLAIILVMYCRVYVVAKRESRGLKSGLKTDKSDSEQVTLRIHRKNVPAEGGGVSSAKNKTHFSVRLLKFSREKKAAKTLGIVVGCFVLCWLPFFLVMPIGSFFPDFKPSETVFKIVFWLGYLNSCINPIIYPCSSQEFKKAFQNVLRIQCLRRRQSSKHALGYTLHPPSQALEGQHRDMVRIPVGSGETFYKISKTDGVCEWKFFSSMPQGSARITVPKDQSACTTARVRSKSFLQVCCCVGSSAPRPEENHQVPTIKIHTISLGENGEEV
Summary of the method: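 Vasa deferentia from Sprague-Dawley rats (180–250 g) mounted at 1 g resting tension in oxygenated Krebs at 31 °C. Methoxamine was the reference α1 agonist. Agonist concentration-effect curves were run without and with at least three antagonist concentrations after 10 min preincubation. Potency was taken from Schild analysis, mean of at least three preparations from separate animals.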

[6] = target: T1, Adrenergic receptor alpha-2; test: Alpha-2 adrenergic receptor antagonistic activity in rat vas deferens vs clonidine; format: functional, tissue-based
[7] = target: T2, Adrenergic receptor alpha-1; test: Binding affinity against alpha-1 adrenergic receptor was determined by the displacement of [3H]prazosin from rat brain cortical membranes; value ranges from 6.06-7.06; format: cell membranes, Membrane
Summary of the method: (§2)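 Rat cortex was homogenized in 50 mM Tris pH 7.7, washed twice by centrifugation at 48000g and resuspended in 150 volumes. […] Nonspecific binding was defined with 10 μM phentolamine. Bound label was counted on filters, in triplicate. IC50 by logit plot, converted to Ki by Cheng-Prusoff.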

[8] = target: T1, Adrenergic receptor alpha-2; test: The compound was evaluated for the alpha-2 adrenergic receptor agonistic activity in rat vas deferens; the effect was not yohimbine reversible.
[9] = target: T2, Adrenergic receptor alpha-1; test: Binding affinity against alpha-1 adrenergic receptor was determined by the displacement of [3H]prazosin from rat brain cortical membranes; value ranges from 4.6-30.6; format: cell membranes, Membrane; summary of the method: as §2
[10] = target: T3, Adrenergic receptor alpha-2 (Rattus norvegicus) (UniProt P22086+P19328+P22909); test: The compound was evaluated for the alpha-2 adrenergic receptor antagonistic activity in rat vas deferens vs clonidin; l = compound contracted the tissue at 100nM, which is an alpha-1 agonist like response; format: functional, tissue-based; conditions: filed as agonist
[11] = target: T3, Adrenergic receptor alpha-2 (Rattus norvegicus); test: The compound was evaluated for the alpha-2 adrenergic receptor antagonistic activity in rat vas deferens vs clonidine; i = the compound contracted the tissue at 100 nM; format: functional, tissue-based; conditions: filed as agonist; summary of the method: as §1
[12] = target: T2, Adrenergic receptor alpha-1; test: Binding affinity against alpha-1 adrenergic receptor was determined by the displacement of [3H]prazosin from rat brain cortical membranes; value ranges from 7.8-34.6; format: cell membranes, Membrane; summary of the method: as §2

SMILES | ED50 (Mus musculus) | Ki [2] | pA2 [4] | other results
CN1c2c(Cl)cccc2CC1C1=NCCN1 (stereo not given) | 0.1 mg/kg | 0.72 nM |  | pA2 [1]: 8.8
c1ccc2c(c1)CCN2C1=NCCN1 |  | > 1000 nM |  | 
C[C@H]1c2ccccc2N(C)[C@@H]1C1=NCCN1 |  | 72.3 nM | 6.96 | IC50 [3]: > 1000 nM
C=CCN1c2ccccc2CC1C1=NCCN1 (stereo not given) |  | 0.47 nM |  | pA2 [5]: 8.02; pA2 [6]: 9.07; Ki [7]: 6.56 nM
C=CC[C@@]1(C2=NCCN2)Cc2ccccc2N1C |  | 77 nM |  | IC50 [3]: > 1000 nM; pA2 [1]: 6.96
C[C@@H]1c2ccccc2N(C)[C@@H]1C1=NCCN1 | > 300 mg/kg | 6.9 nM |  | IC50 [3]: 3.29 nM; pA2 [1]: < 6
COC[C@@]1(C2=NCCN2)Cc2ccccc2N1C |  | 38 nM |  | IC50 [8]: 131 nM
CN1c2c(Cl)cc(Cl)cc2CC1C1=NCCN1 (stereo not given) |  | 12.3 nM | 8 | 
Cn1c(CC2=NCCN2)cc2ccccc21 | 100 mg/kg | 46.7 nM |  | pA2 [6]: 7.48
CCOCCN1c2ccccc2CC1C1=NCCN1 (stereo not given) | 20.5 mg/kg | 26 nM |  | pA2 [6]: 7.81
CN1c2ccccc2CC1C1=NCCN1 (stereo not given) | 1.3 mg/kg | 0.45 nM | 8.65 | pA2 [5]: 7.75; Ki [9]: 10.5 nM
CN1c2ccccc2CC1CC1=NCCN1 (stereo not given) |  | 355 nM |  | pA2 [6]: < 6
CC(C)N(C[C@@]1(C2=NCCN2)Cc2ccccc2N1C)C(C)C |  | 25.1 nM |  | IC50 [3]: 94.8 nM
CCCN1c2ccccc2CC1C1=NCCN1 (stereo not given) | 100 mg/kg | 1.93 nM | 8.76 | 
C[C@@H]1Cc2ccccc2N(C)[C@@H]1C1=NCCN1 |  | 719 nM | 5.88 | 
CN(CC1=NCCN1)c1ccccc1 |  | 3.9 nM |  | pA2 [10]: Agonist
COC(=O)[C@@H]1[C@H]2C[C@H]3c4[nH]c5ccccc5c4CCN3C[C@@H]2CC[C@@H]1O [YOHIMBINE] | 0.6 mg/kg |  |  | 

SMILES | ED50 (Mus musculus) | Ki [2] | pA2 [4] | other results
Cn1c(C2=NCCN2)cc2ccccc21 |  | > 1000 nM |  | pA2 [6]: > 6
c1ccc2c(c1)OCC(C1=NCCN1)O2 (stereo not given) [IDAZOXAN] | 1.6 mg/kg |  |  | 
c1ccc2c(c1)CC(C1=NCCN1)N2 (stereo not given) |  | 2.11 nM |  | pA2 [6]: 8.16
CN1c2ccccc2CCC1C1=NCCN1 (stereo not given) |  | 1.52 nM | 8.13 | 
CCC[C@@]1(C2=NCCN2)Cc2ccccc2N1C |  | 260 nM | 6.6 | IC50 [3]: > 1000 nM
CCCCN1c2ccccc2CC1C1=NCCN1 (stereo not given) | 4 mg/kg | 3.5 nM |  | pA2 [6]: 8.8
C[C@@H]1Cc2ccccc2N[C@@H]1C1=NCCN1 |  | > 1000 nM | < 6 | IC50 [3]: > 1000 nM
c1ccc(N2c3ccccc3CC2C2=NCCN2)cc1 (stereo not given) |  | 4.2 nM |  | pA2 [11]: Agonist
CN1c2ccc(F)cc2CC1C1=NCCN1 (stereo not given) |  | 0.91 nM | 8.45 | pA2 [5]: 8.03; Ki [12]: 16.4 nM
CN1c2ccc(Cl)cc2CC1C1=NCCN1 (stereo not given) |  | 1.9 nM | 8.56 | 
c1ccc(CCN2c3ccccc3CC2C2=NCCN2)cc1 (stereo not given) | 6 mg/kg | 6 nM |  | 
c1ccc2c(c1)CCC(C1=NCCN1)N2 (stereo not given) |  | 13.8 nM | 8.03 | 
CCN1c2ccccc2CC1C1=NCCN1 (stereo not given) | 2.6 mg/kg | 0.91 nM | 8.91 | 
c1ccc(CN2c3ccccc3CC2C2=NCCN2)cc1 (stereo not given) | 7 mg/kg | 2.3 nM | 7.93 | 
CN1c2ccc(Cc3ccccc3)cc2CC1C1=NCCN1 (stereo not given) | > 100 mg/kg | 53.6 nM | 7.59 | 
CN1c2ccccc2C[C@@]1(C)C1=NCCN1 |  | 3.4 nM |  | IC50 [3]: > 300 nM; pA2 [1]: 7.55
